Measurements as given in paper PMC9118414 (ACS Omega, 2022).

Experiments:
Experiment in all cases: Acute cytotoxicity, sulforhodamine B
Type in all cases: cell-based
[1] = system: A549 nonsmall cell lung carcinoma; details: Homo sapiens, A549, 72 h, read-out: IC50 on cell viability, A549
[2] = system: PC3 prostate adenocarcinoma; details: Homo sapiens, 72 h, read-out: IC50 on cell viability, PC3
[3] = system: HL60 promyelocytic leukemia; details: Homo sapiens, HL-60, 72 h, read-out: IC50 on cell viability, HL60
[4] = system: HEK293 human embryonic kidney cells; details: HEK293, 72 h, read-out: IC50 on cell viability, HEK293
[5] = system: peripheral blood mononuclear cells (PBMC); details: Homo sapiens, 72 h, read-out: IC50 on cell viability, PBMC
How it was run: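 PBMC were collected from healthy volunteers and kept in RPMI 1640 with 10% FBS and antibiotics at 37 °C, 5% CO2. 1.0 × 10^5 cells were exposed to various test-compound concentrations for 72 h. Viability read by sulforhodamine B assay. IC50 derived by curve fitting; values are means of three independent experiments.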

SMILES: COc1cccc2c1C(=O)c1c(O)c3c(c(O)c1C2=O)C[C@@](O)(C(=O)CO)C[C@@H]3O[C@H]1C[C@H](N)[C@H](O)[C@H](C)O1 [Doxorubicin]
- IC50 [1]: 1.8 ± 0.9 µM
- IC50 [2]: 2.7 ± 1.3 µM
- IC50 [3]: 0.07 ± 0.04 µM
- IC50 [4]: 4.8 ± 2 µM
- IC50 [5]: 5.2 ± 1.8 µM
